The term IC50 denotes the concentration that inhibits the measured activity by half. Read a high IC50 as weaker potency in that assay.

The test system of the first data set is HeLa. The data set is described as follows: Cytotoxicity against human HeLa cells after 2 days by Alamar blue assay. In kind it is cell-based. The following applies: 48 h. (In general: Alamar Blue is a resazurin reagent that responds to reducing activity.)
For `Cn1c([N+](=O)[O-])cnc1/C=C/c1cccc2ccccc12`, inhibition was half-maximal at 100000 nM (IC50).

Turning to `Cn1c([N+](=O)[O-])cnc1/C=C/c1cccc(Br)c1`, the IC50 is 87100 nM.

In the case of `CC(=O)OC(c1ccc(C)cc1)C(OC(C)=O)c1ncc([N+](=O)[O-])n1C` (stereo unspecified), the IC50 is > 100000 nM.

For the compound `Cn1c([N+](=O)[O-])cnc1/C=C/c1ccccc1-c1ccccc1`, the IC50 was > 100000 nM.

Compound `Cc1cccc(/C=C/c2ncc([N+](=O)[O-])n2C)c1` showed an IC50 of 30900 nM.

In turn, `Cn1c([N+](=O)[O-])cnc1/C=C/c1ccc(OC(F)(F)F)cc1` showed an IC50 of 83200 nM.

Take `COc1ccc(/C=C/c2ncc([N+](=O)[O-])n2C)c(OC)c1OC`: the IC50 is > 100000 nM.

Turning to `Cc1ccc(/C=C/c2ncc([N+](=O)[O-])n2C)cc1`, the IC50 is > 100000 nM.

In turn, `Cc1ccc(C(Br)C(Br)c2ncc([N+](=O)[O-])n2C)cc1` (stereo unspecified) showed an IC50 of 11200 nM.

System in a further data set: not listed separately
Description: Therapeutic index, ratio of IC50 for human HeLa cells to EC50 for Giardia lamblia trophozoites isolates. The data set is classed as cell-based. The conditions noted are these: read-out: Ratio IC50/EC50.
As for `Cc1ccccc1/C=C/c1ncc([N+](=O)[O-])n1C`, the selectivity ratio was 1350.

Turning to `Cn1c([N+](=O)[O-])cnc1/C=C/c1ccc2ccccc2c1`, the selectivity ratio came out at 1620.

On to `Cn1c([N+](=O)[O-])cnc1CCc1ccc(Br)cc1`, for which the selectivity ratio came to 85.

With `CCOC(OCC)c1ccc(/C=C/c2ncc([N+](=O)[O-])n2C)cc1`, the selectivity ratio came to 1860.

On to `Cn1c([N+](=O)[O-])cnc1/C=C/c1cccc(I)c1`, for which the selectivity ratio was 339.

As to `Cc1cc(C)c(/C=C/c2ncc([N+](=O)[O-])n2C)c(C)c1`, the selectivity ratio was 32.

Turning to `Cn1c([N+](=O)[O-])cnc1/C=C/c1cccc2ccccc12`, the selectivity ratio is 1000.

With `Cn1c([N+](=O)[O-])cnc1/C=C/c1cccc(Br)c1`, the selectivity ratio stood at 1860.

Turning to `CC(=O)OC(c1ccc(C)cc1)C(OC(C)=O)c1ncc([N+](=O)[O-])n1C` (stereo unspecified), the selectivity ratio was > 319.

Consider `Cn1c([N+](=O)[O-])cnc1/C=C/c1ccccc1-c1ccccc1`, for which the selectivity ratio is > 117.

Regarding `Cc1cccc(/C=C/c2ncc([N+](=O)[O-])n2C)c1`, the selectivity ratio was determined as 776.

Take `Cn1c([N+](=O)[O-])cnc1/C=C/c1ccc(OC(F)(F)F)cc1`: the selectivity ratio came out at 112.

As for `COc1ccc(/C=C/c2ncc([N+](=O)[O-])n2C)c(OC)c1OC`, the selectivity ratio is > 162.

As to `CC(=O)OC(c1ccc(Br)cc1)C(OC(C)=O)c1ncc([N+](=O)[O-])n1C` (stereo unspecified), the selectivity ratio was found to be 436.

Turning to `Cc1ccc(C(Br)C(Br)c2ncc([N+](=O)[O-])n2C)cc1` (stereo unspecified), the selectivity ratio is 174.

In another data set the test system is Giardia intestinalis. The data set is described as follows: Antigiardial activity against metronidazole-sensitive Giardia lamblia isolate 106 trophozoite after 2 days by bactiter-glo viability assay. The data set is classed as functional, organism-based. The following applies: Giardia duodenalis, isolate 106, 48 h. The gist of the method:
(§1)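 Trophozoites from mid-log cultures in TYI-S-33 with 10% bovine serum and 1 mg/mL bovine bile, grown anaerobically. Mz-resistant lines kept on 50 μM Mz but grown without it for 2–3 days beforehand. 1000–2000 cells/well, 1:3 serial dilutions, final 20 μM to 0.4 nM. 2 days at 37 °C anaerobically. ATP luminescence read-out. EC50 taken by graphic extrapolation of concentration–response curves. Mean ± SE of three experiments.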
`CCOC(OCC)c1ccc(/C=C/c2ncc([N+](=O)[O-])n2C)cc1` gave an EC50 of 200 nM.

In the case of `Cc1cc(C)c(/C=C/c2ncc([N+](=O)[O-])n2C)c(C)c1`, the EC50 was 427 nM.

Consider `Cn1c([N+](=O)[O-])cnc1/C=C/c1cccc(Br)c1`, for which the EC50 is 115 nM.

Turning to `CC(=O)OC(c1ccc(C)cc1)C(OC(C)=O)c1ncc([N+](=O)[O-])n1C` (stereo unspecified), the EC50 is 3090 nM.

For `Cn1c([N+](=O)[O-])cnc1/C=C/c1ccccc1-c1ccccc1`, the EC50 is 1230 nM.

For another data set, the system named is Giardia intestinalis. Description: Antigiardial activity against metronidazole-resistant Giardia lamblia isolate 713 trophozoite after 2 days by bactiter-glo viability assay. The data set is classed as functional, organism-based. The following applies: Giardia duodenalis, isolate 713, 48 h. The gist of the method: as §1
In turn, `CCOC(OCC)c1ccc(/C=C/c2ncc([N+](=O)[O-])n2C)cc1` gave an EC50 of 32.4 nM.

Regarding `Cc1cc(C)c(/C=C/c2ncc([N+](=O)[O-])n2C)c(C)c1`, the EC50 was 229 nM.

Turning to `Cn1c([N+](=O)[O-])cnc1/C=C/c1cccc(Br)c1`, the EC50 is 32.4 nM.

Take `CC(=O)OC(c1ccc(C)cc1)C(OC(C)=O)c1ncc([N+](=O)[O-])n1C` (stereo unspecified): the EC50 is 174 nM.

In turn, `Cn1c([N+](=O)[O-])cnc1/C=C/c1ccccc1-c1ccccc1` gave an EC50 of 347 nM.

In another data set the test system is Giardia intestinalis. Description: Antigiardial activity against metronidazole-resistant Giardia lamblia isolate 106 trophozoite after 2 days by bactiter-glo viability assay. The data set is classed as functional, organism-based. The conditions noted are these: Giardia duodenalis, isolate 106, 48 h. The gist of the method: as §1
Consider `CCOC(OCC)c1ccc(/C=C/c2ncc([N+](=O)[O-])n2C)cc1`, for which the EC50 is 64.6 nM.

Compound `Cc1cc(C)c(/C=C/c2ncc([N+](=O)[O-])n2C)c(C)c1` had an EC50 of 204 nM.

Compound `Cn1c([N+](=O)[O-])cnc1/C=C/c1cccc(Br)c1` gave an EC50 of 42.7 nM.

Turning to `CC(=O)OC(c1ccc(C)cc1)C(OC(C)=O)c1ncc([N+](=O)[O-])n1C` (stereo unspecified), the EC50 is 513 nM.

With `Cn1c([N+](=O)[O-])cnc1/C=C/c1ccccc1-c1ccccc1`, the EC50 is 537 nM.

The next data set concerns Giardia intestinalis. Description: Antigiardial activity against metronidazole-sensitive Giardia lamblia isolate 713 trophozoite after 2 days by bactiter-glo viability assay. In kind it is functional, organism-based. The conditions noted are these: Giardia duodenalis, isolate 713, 48 h. Put shortly:
as §1
For the compound `CCOC(OCC)c1ccc(/C=C/c2ncc([N+](=O)[O-])n2C)cc1`, the EC50 was 708 nM.

Compound `Cc1cc(C)c(/C=C/c2ncc([N+](=O)[O-])n2C)c(C)c1` gave an EC50 of 1290 nM.

On to `Cn1c([N+](=O)[O-])cnc1/C=C/c1cccc(Br)c1`, for which the EC50 is 126 nM.

Compound `CC(=O)OC(c1ccc(C)cc1)C(OC(C)=O)c1ncc([N+](=O)[O-])n1C` (stereo unspecified) gave an EC50 of 5130 nM.

For `Cn1c([N+](=O)[O-])cnc1/C=C/c1ccccc1-c1ccccc1`, the EC50 was 4570 nM.

The next data set relates to Giardia intestinalis. Description: Antigiardial activity against Giardia lamblia trophozoites isolates after 2 days by bactiter-glo viability assay. The conditions noted are these: Giardia duodenalis, 48 h; read-out: EC50. The data set is classed as functional, organism-based.
For `Cn1c([N+](=O)[O-])cnc1CCc1ccc(Br)cc1`, the EC50 was determined as 1150 nM.

`Cn1c([N+](=O)[O-])cnc1/C=C/c1cccc2ccccc12`: the EC50 was 100 nM.

Still in this data set, the particulars now being: Giardia duodenalis, 48 h; read-out: pEC50 (converted).
For `Cc1ccccc1/C=C/c1ncc([N+](=O)[O-])n1C`, the EC50 was 69.2 nM.

With `Cn1c([N+](=O)[O-])cnc1/C=C/c1ccc2ccccc2c1`, the EC50 is 60.3 nM.

As for `Cn1c([N+](=O)[O-])cnc1CCc1ccc(Br)cc1`, the EC50 is 1150 nM.

Regarding `CCOC(OCC)c1ccc(/C=C/c2ncc([N+](=O)[O-])n2C)cc1`, the EC50 was 52.5 nM.

Regarding `Cn1c([N+](=O)[O-])cnc1/C=C/c1cccc(I)c1`, the EC50 is 93.3 nM.

As to `Cc1cc(C)c(/C=C/c2ncc([N+](=O)[O-])n2C)c(C)c1`, the EC50 is 339 nM.

Consider `Cn1c([N+](=O)[O-])cnc1/C=C/c1cccc(Br)c1`, for which the EC50 was 46.8 nM.

For the compound `CC(=O)OC(c1ccc(C)cc1)C(OC(C)=O)c1ncc([N+](=O)[O-])n1C` (stereo unspecified), the EC50 was 316 nM.

Take `Cn1c([N+](=O)[O-])cnc1/C=C/c1ccccc1-c1ccccc1`: the EC50 is 851 nM.

In the case of `Cc1cccc(/C=C/c2ncc([N+](=O)[O-])n2C)c1`, the EC50 is 39.8 nM.

For the compound `Cn1c([N+](=O)[O-])cnc1/C=C/c1ccc(OC(F)(F)F)cc1`, the EC50 is 741 nM.

As for `COc1ccc(/C=C/c2ncc([N+](=O)[O-])n2C)c(OC)c1OC`, the EC50 is 617 nM.

For `Cc1ccc(/C=C/c2ncc([N+](=O)[O-])n2C)cc1`, the EC50 is 162 nM.

On to `CC(=O)OC(c1ccc(Br)cc1)C(OC(C)=O)c1ncc([N+](=O)[O-])n1C` (stereo unspecified), for which the EC50 is 224 nM.

As to `Cc1ccc(C(Br)C(Br)c2ncc([N+](=O)[O-])n2C)cc1` (stereo unspecified), the EC50 is 64.6 nM.

(Values after ChEMBL document CHEMBL1137002, “Synthesis and electrochemistry of 2-ethenyl and 2-ethanyl derivatives of 5-nitroimidazole and antimicrobial activity against Giardia lamblia” (J Med Chem, 2009).)
